The results in this text go back to ChEMBL document CHEMBL1789904, “Imaging of Plasmodium liver stages to drive next-generation antimalarial drug discovery” (Science, 2011).

The subject of this assay is Plasmodium yoelii. Nature of the assay: NOVARTIS: Antimalarial liver stage activity measured as reduction in Plasmodium yoelii schizont area in HepG2-A16-CD81 cells by immuno-fluorescence, and median schizont size at 10uM compound concentration. The assay is classed as functional, organism-based. To be noted: for IC50: Plasmodium yoelii, HepG2-A16-CD81. In short, it runs like this: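 Host and parasite nuclei stained with Hoechst 33342, parasites with αPyHSP70 antibody; 25 images per well by high-content imaging; median parasite (schizont) area measured by automated image analysis, ~50 schizonts per experiment, two or more independent experiments.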

Broadly, the IC50 is the point on the concentration scale where inhibition reaches its midpoint.

Take `CCOC(=O)c1cnc2ccc(C(C)C)cc2c1O`: the Schizont size is reported as 31.42 um and the IC50 turned out to be 0.352 µM.
On to `CCN(CC)CCCNc1nc2cc(OC)c(OC)cc2c2nc(-c3ccccc3)nn12`, for which the Schizont size was found to be 52.61 um and it took 0.327 µM to reach half-maximal inhibition (IC50).
In the same order, the values of `O=C(Nc1ccc(C(F)(F)F)cc1)c1ccc(NCCCN2CCCCCC2)c([N+](=O)[O-])c1` are 74.21 um and 0.45 µM.
`COc1cccc(C(=O)NC(c2ccccc2OC)c2cc(Cl)c3cccnc3c2O)c1` (stereo not given): the Schizont size came to 20.25 um and the IC50 came out at 0.544 µM.
With `Cc1ccc2[nH]c(C)c(Br)c(=O)c2c1`, the Schizont size is listed as 29.96 um and the IC50 is 0.253 µM.
In the same order, the values of `CCOC(=O)C1=C(C)NC2=C(C(=O)C(C(=O)OCC)C(c3cccc(OC)c3)C2)C1c1cc(OC)c(OC)c(OC)c1` (stereo not given) are 109.59 um and 0.232 µM.
Taken in the same sequence, the figures for `COc1ccc2nc(C)cc(Nc3ccc(Cl)c(Cl)c3)c2c1` were 39.25 um and 0.438 µM.
Taken in the same sequence, the figures for `CCCN(CCC)[P+](CCC)(c1ccc([P+](CCC)(N(CCC)CCC)N(CCC)CCC)cc1)N(CCC)CCC` were 28.29 um and 0.28 µM.
The compound `Cc1nc2ccc(Br)cc2c(O)c1CC(C)C` yielded a Schizont size of 30.79 um and an IC50 of 0.244 µM.
Taken in the same sequence, the figures for `O=C(Cc1ccccc1)NC(c1ccc(Cl)cc1)c1ccc2cccnc2c1O` (stereo not given) were 17.33 um and 0.19 µM.
Compound `Cc1ccc(C2Sc3ccccc3NC3=C2C(=O)c2ccccc23)cc1` (stereo not given) had a Schizont size of 27.03 um and an IC50 of 0.278 µM.
Taken in the same sequence, the figures for `COc1cc(C(=O)N2N=C(c3c(-c4ccccc4)c4cc(Br)ccc4[nH]c3=O)CC2c2cccc([N+](=O)[O-])c2)cc(OC)c1OC` (stereo not given) were 29.43 um and 0.435 µM.
Taken in the same sequence, the figures for `Oc1c(C(Nc2ccccn2)c2cccc(Cl)c2Cl)ccc2cccnc12` (stereo not given) were 23.8 um and 0.402 µM.
Taken in the same sequence, the figures for `CCOc1ccc(Nc2cc(=O)oc3ccccc23)cc1` were 43.94 um and 0.502 µM.
With `CCOC(=O)c1cnc2ccc(OC)cc2c1NCc1cccs1`, the Schizont size is given as 31.63 um and the concentration for half-maximal inhibition (IC50) amounted to 0.193 µM.
`CC(=O)N(C)C1=C(N2CCOCC2)C(=O)c2ccccc2C1=O` yielded a Schizont size of 38.72 um and a 50% inhibitory concentration (IC50) of 0.229 µM.
Taken in the same sequence, the figures for `Cc1cccc(NC(=S)NC2CC3CCCC(C2)N3CCc2ccccc2)c1` (stereo not given) were 67.74 um and 0.277 µM.
In the same order, the values of `CCC(C)Nc1nc(NC(C)CC)nc(N2CCCCCC2)n1` (stereo not given) are 20.35 um and 0.3 µM.
Taken in the same sequence, the figures for `COc1cccc(NC(=O)c2ccc(NCCCN3CC(C)CC(C)C3)c([N+](=O)[O-])c2)c1` (stereo not given) were 87.57 um and 0.437 µM.
For the compound `Cc1oc2c(c1C(=O)NCC1CCCO1)C(=O)c1ccccc1C2=O` (stereo not given), the Schizont size is 21.4 um and the concentration for half-maximal inhibition (IC50) was determined as 0.189 µM.
`Cc1ccc(Nc2nc3c(N)nnc(N)c3nc2Nc2ccc(C)cc2)cc1`: the Schizont size came out at 50.31 um and the IC50 was 0.488 µM.
The compound `CCNC(=O)C1CCN(c2cccc3c2C(=O)N(C2CCCCCCC2)C3=O)CC1` registered a Schizont size of 30.48 um and an IC50 of 0.269 µM.
In the same order, the values of `Nc1ccc(-c2nc3cc(Oc4ccc(Oc5ccc6[nH]c(-c7ccc(N)cc7)nc6c5)cc4)ccc3[nH]2)cc1` are 116.48 um and 0.319 µM.
In the same order, the values of `CCCCC(=O)NC(c1cccc([N+](=O)[O-])c1)c1ccc2cccnc2c1O` (stereo not given) are 23.69 um and 0.449 µM.
Taken in the same sequence, the figures for `Cc1[nH]c2ccccc2c(=O)c1Br` were 29.43 um and 0.214 µM.
On to `Cc1ccc(Nc2nc(NCc3ccccc3)c3ccccc3n2)cc1`, for which the Schizont size was found to be 31.73 um and the IC50 was 0.278 µM.
On to `CCCC(=O)N1CCN(c2nc(Cc3ccccc3)c3c(c2C#N)CC(C)(C)OC3)CC1`, for which the Schizont size came out at 22.44 um and 0.348 µM corresponded to half-maximal inhibition (IC50).
Taken in the same sequence, the figures for `CC[n+]1c(C=C2C=C(C)OC(C)=C2)sc2ccccc21.[Cl-]` were 25.36 um and 0.245 µM.
In the same order, the values of `CCCCCCCC[n+]1c(C)n(C)c2cc(Cl)c(Cl)cc21.[I-]` are 40.39 um and 0.419 µM.
In the same order, the values of `CCN(CC)c1ccc(NC(=O)c2cccs2)cc1` are 54.07 um and 0.396 µM.
Consider `CCCc1nc2ccc(NC(=O)c3ccco3)cc2c(=O)n1Cc1ccc(-c2ccccc2)cc1`, for which the Schizont size was 25.78 um and 0.306 µM corresponded to half-maximal inhibition (IC50).
Consider `CCOC(=O)C1=C(C)NC2=C(C(=O)C(C(=O)OCC)C(c3ccc(OC)cc3)C2)C1c1ccc(OC)c(OC)c1` (stereo not given), for which the Schizont size is reported as 86.53 um and the IC50 is 0.24 µM.
Taken in the same sequence, the figures for `O=c1c2ccccc2[nH]c2ccc(F)cc12` were 29.64 um and 0.223 µM.
For the compound `Cc1ccccc1N=Nc1ccc(NC(=O)c2ccco2)c(C)c1`, the Schizont size is listed as 51.87 um and the 50% inhibitory concentration (IC50) turned out to be 0.299 µM.
In the same order, the values of `CCCN[P+](CC(C)C)(NCCC)NCCC` are 27.24 um and 0.281 µM.
Compound `COc1ccc2nc(C)cc(Nc3ccc(Oc4ccc(Cl)c5ccccc45)c(Cl)c3)c2c1` returned a Schizont size of 22.65 um and a half-maximal inhibitory concentration (IC50) of 0.267 µM.
Consider `CCOC(=O)C1=C(C)NC2=C(C(=O)C(C(=O)OCC)C(c3ccccc3OC)C2)C1c1ccc([N+](=O)[O-])cc1` (stereo not given), for which the Schizont size is listed as 76.3 um and half-maximal inhibition (IC50) required 0.335 µM.
In the same order, the values of `COc1ccc(C(NC(=O)c2cccnc2)c2cc(Cl)c3cccnc3c2O)cc1` (stereo not given) are 21.08 um and 0.542 µM.
In the same order, the values of `O=C(Nc1c2ccccc2nc2ccccc12)c1cc(Cl)ccc1O` are 43.52 um and 0.181 µM.
Taken in the same sequence, the figures for `CCN(CC)CCCN(Cc1cc2ccc(C)cc2[nH]c1=O)C(=S)Nc1cccc(Cl)c1` were 58.76 um and 0.448 µM.
For the compound `COc1ccc(Nc2nc(NCc3ccccc3)c3ccccc3n2)cc1`, the Schizont size is recorded as 29.96 um and the half-maximal inhibitory concentration (IC50) worked out at 0.305 µM.
`CCC(Sc1nnc(-c2ccc(C)cc2)c(-c2ccc(C)cc2)n1)C(=O)NCCOC` (stereo not given): the Schizont size was found to be 42.59 um and the half-maximal inhibitory concentration (IC50) stood at 0.303 µM.
Take `O=[N+]([O-])c1cccc(C(Nc2nccs2)c2ccc3cccnc3c2O)c1` (stereo not given): the Schizont size came to 43.42 um and the IC50 is 0.358 µM.
Turning to `Cl.Clc1cccc(Nc2nc(NCc3ccco3)c3ccccc3n2)c1`, the Schizont size was found to be 36.64 um and the IC50 is 0.383 µM.
In the same order, the values of `CCOC(=O)C1=C(C)NC2=C(C(=O)C(C(=O)OCC)C(c3ccccc3OC)C2)C1c1cc(OC)c(OC)c(OC)c1` (stereo not given) are 103.54 um and 0.509 µM.
In the same order, the values of `CCOc1ccc(Nc2nc(NCc3ccccc3)c3ccccc3n2)cc1.Cl` are 23.69 um and 0.48 µM.
Taken in the same sequence, the figures for `CCCc1c(C)nc2ccccc2c1O` were 34.55 um and 0.279 µM.
Compound `C=CCc1c(C)nc2ccc(Br)cc2c1O` returned a Schizont size of 32.46 um and a concentration for half-maximal inhibition (IC50) of 0.181 µM.
Compound `O=C(Nc1ccc(Oc2cccc(Oc3ccc(NC(=O)c4ccc(Br)o4)cc3)c2)cc1)c1ccc(Br)o1` registered a Schizont size of 18.79 um and a concentration for half-maximal inhibition (IC50) of 0.433 µM.
In the same order, the values of `CCOC(=O)c1cnc2ccc(OC)cc2c1Cl` are 31 um and 0.41 µM.
Taken in the same sequence, the figures for `OC1=C2C(=Nc3ccccc3SC2c2ccc(Br)cc2)c2ccccc21` (stereo not given) were 34.03 um and 0.327 µM.
In turn, `CCCC(=O)NC(c1ccc(Cl)cc1)c1ccc2cccnc2c1O` (stereo not given) displayed a Schizont size of 14.09 um and a half-maximal inhibitory concentration (IC50) of 0.19 µM.
Regarding `Cc1cc(C(=O)Nc2cnn(Cc3ccc(Cl)cc3Cl)c2)no1`, the Schizont size is 57.82 um and half-maximal inhibition (IC50) was put at 0.335 µM.
The compound `O=c1c2c([nH]c3ccccc13)CCCC2` gave a Schizont size of 39.45 um and a concentration for half-maximal inhibition (IC50) of 0.5 µM.
In turn, `CCOC(=O)CN(N=O)C1=C(N2CC2)C(=O)c2ccccc2C1=O` returned a Schizont size of 35.8 um and an IC50 of 0.48 µM.
`Oc1cccc2ccc[n+](CC(O)Cn3c4ccccc4c4ccccc43)c12.[Cl-]` (stereo not given) returned a Schizont size of 49.37 um and a half-maximal inhibitory concentration (IC50) of 0.311 µM.
Taken in the same sequence, the figures for `N#Cc1ccc(NC(=O)NC2CC3CCCC(C2)N3CCc2ccccc2)cc1` (stereo not given) were 62 um and 0.497 µM.
Taken in the same sequence, the figures for `CCCCCCCc1cc(O)c2c3c(c(=O)oc2c1)CCC(C)C3` (stereo not given) were 31.52 um and 0.247 µM.
In the same order, the values of `O=C1c2ccccc2C2=Nc3ccccc3SC(c3ccccc3F)C12` (stereo not given) are 28.6 um and 0.239 µM.
In the case of `CCN1CCN(c2c(C(=O)c3ccccc3)cnc3cc(OC)c(OC)cc23)CC1`, the Schizont size turned out to be 89.76 um and the half-maximal inhibitory concentration (IC50) turned out to be 0.367 µM.
In the same order, the values of `CCCCNC(=O)C(CC)Sc1nnc(-c2ccc(C)cc2)c(-c2ccc(C)cc2)n1` (stereo not given) are 31 um and 0.291 µM.
In turn, `CN(C)c1ccc(-c2n(C)c3ccccc3[n+]2C)cc1.[Cl-]` showed a Schizont size of 46.86 um and an IC50 of 0.175 µM.
In the same order, the values of `CC[n+]1c(C=C2C=CN(C)C=C2)ccc2cc(C)ccc21.[I-]` are 25.57 um and 0.17 µM.
Taken in the same sequence, the figures for `CCCCc1c(CCC)c(=N)c2ccccc2n1C.I` were 58.14 um and 0.244 µM.
As for `CCCCN(CCCC)S(=O)(=O)c1ccc(NC(=O)c2ccco2)cc1`, the Schizont size stood at 35.28 um and the IC50 came out at 0.377 µM.
